Measured values from publication PMC3046310 (Bioconjugate chemistry, 2010).
Entries after “also recorded” stand apart in the source; their conditions may differ.

Assays:
A375M melanoma = test: Small-animal PET imaging of mice bearing A375M tumors; assay type: in vivo, human
Outline: (§1)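 Mice bearing B16F10 or A375M tumors received 110–130 μCi (4.07–4.81 MBq) 18F tracer via the tail vein. At 1 and 2 h p.i., mice under 2% isoflurane were placed prone for 5-min static small-animal PET scans, reconstructed by 2D OSEM without attenuation correction. ROIs drawn on decay-corrected coronal images were converted to %ID/g using a calibration constant, assuming 1 g/mL tissue density.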

A375M human melanoma = test: Biodistribution in Foxn1 nude mice bearing A375M tumors; assay type: in vivo
B16F10 tumors = test: Small-animal PET imaging of mice bearing B16F10 tumors; assay type: in vivo, murine; conditions: for PET tumor delineation / image quality: B16F10 tumors, 1 and 2 h p.i.
Outline: as §1

B16F10 murine melanoma = test: Biodistribution in C57BL/6 mice bearing B16F10 tumors; assay type: in vivo
Outline: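 Male C57BL/6 mice, 5–6 weeks old, were given 1 × 10^6 B16F10 cells in the right flank. At tumor diameter ~8 mm, 110–130 μCi (4.07–4.81 MBq) 18F tracer in PBS (0.01 M, pH 7.4) was injected i.v. into the tail vein. Mice (n=3) were killed by CO2 at 1, 2 and 4 h p.i. Tumor, blood and organs were weighed and γ-counted, giving %ID/g. Groups were compared by unpaired Student's t-test.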

MC1R [1] = molecular target: T1, MC1R (Mus musculus, UniProt Q01727); test: In vitro cell binding assay; design: species or system murine; conditions: B16F10 cells
Outline: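 B16F10 cells were grown in high-glucose DMEM with 10% FBS and penicillin/streptomycin at 37 °C and 5% CO2. Cells (0.5 × 10^6) were resuspended in DMEM with 25 mM HEPES, 0.2% BSA and 0.3 mM 1,10-phenanthroline. They were incubated for 90 min at 37 °C with test compound (10^−12–10^−6 M) and ~40,000 cpm 125I-(Tyr2)-NDP. Cells were washed three times with ice-cold PBS and counted. IC50 was taken as the competitor concentration giving 50% inhibition of radioligand binding.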

MC1R [2] = molecular target: T1, MC1R; conditions: previous studies; ref [19]; cited from earlier work
[3] = Foxn1 nude mice, A375M, 2 h p.i., i.v. 110-130 μCi, mean ± SD, n = 3
[4] = C57BL/6 mice, B16F10, 2 h p.i., i.v. 110-130 μCi, mean ± SD, n = 3

T1 sequence (Q01727 whole entry): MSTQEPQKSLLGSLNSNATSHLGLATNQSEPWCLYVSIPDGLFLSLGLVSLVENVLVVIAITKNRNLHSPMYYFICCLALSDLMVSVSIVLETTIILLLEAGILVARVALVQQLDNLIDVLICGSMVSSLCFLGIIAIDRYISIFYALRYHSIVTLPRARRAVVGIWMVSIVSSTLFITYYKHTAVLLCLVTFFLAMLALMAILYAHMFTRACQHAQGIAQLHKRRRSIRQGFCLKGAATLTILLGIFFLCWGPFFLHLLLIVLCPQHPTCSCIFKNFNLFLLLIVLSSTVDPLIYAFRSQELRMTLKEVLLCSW

## CC(=O)N[C@H](CCCCNC(=O)C(C)F)C(=O)N[C@@H](CS)C(=O)N[C@@H](CS)C(=O)N[C@@H](CCC(=O)O)C(=O)N[C@@H](Cc1c[nH]cn1)C(=O)N[C@H](Cc1ccccc1)C(=O)N[C@@H](CCCNC(=N)N)C(=O)N[C@@H](Cc1c[nH]c2ccccc12)C(=O)N[C@@H](CS)C(=O)N[C@@H](CCCNC(=N)N)C(=O)N1CCC[C@H]1C(=O)N[C@H](C(N)=O)C(C)C (some centres unmarked) [^18F-FP-RMSH-1]
A375M melanoma; 1 and 2 h, compared with B16F10 tumor bearing mice
  PET tumor uptake and tumor-to-background ratio, A375M: much lower tumor uptake and poor tumor-to-background ratio
A375M melanoma; 1 and 2 h p.i.
  PET kidney activity accumulation, A375M: high activity accumulation in kidneys
  PET visibility of A375M tumor: barely discernable; also recorded: barely noticeable
A375M human melanoma; 2 h p.i., P < 0.01
  A375M tumor uptake compared with B16F10 tumors: significantly lower than in B16F10 tumors
A375M human melanoma; [3]
  Heart uptake: 0.41 ± 0.19 %ID/g
  Intestine uptake: 0.40 ± 0.19 %ID/g
  Liver uptake: 0.69 ± 0.21 %ID/g
  Pancreas uptake: 0.78 ± 0.49 %ID/g
B16F10 tumors; B16F10, 1 and 2 h p.i.
  PET liver and kidney uptake: moderate to high uptake in liver and kidney
B16F10 tumors
  PET tumor delineation / image quality: Improved quality of PET images; also recorded: clearly delineated over the background at 1 and 2 h p.i
B16F10 murine melanoma; B16F10 model
  Muscle uptake: low uptake in muscle
  blood clearance: rapid blood clearance
  lung and liver uptake compared with ^18F-FB-RMSH-1: much lower uptake in lung and liver
  tumor-to-blood and tumor-to-muscle ratios compared with ^18F-FB-RMSH-1: Much higher tumor-to-blood and tumor-to-muscle ratios
B16F10 murine melanoma; B16F10 tumor bearing mice, P < 0.05
  kidney uptake compared with ^18F-FB-RMSH-1: lower kidney uptake
B16F10 murine melanoma; [4]
  Tumor / Muscle uptake ratio: 9.36 ± 3.98

## CC(=O)N[C@H](CCCCNC(=O)C(C)F)C(=O)N[C@@H](CS)C(=O)N[C@@H](CS)C(=O)N[C@@H](CCC(=O)O)C(=O)N[C@@H](Cc1c[nH]cn1)C(=O)N[C@H](Cc1ccccc1)C(=O)N[C@@H](CCCNC(=N)N)C(=O)N[C@@H](Cc1c[nH]c2ccccc12)C(=O)N[C@@H](CS)C(=O)N[C@@H](CCCNC(=N)N)C(=O)N1CCC[C@H]1C(=O)N[C@H](C(N)=O)C(C)C (some centres unmarked) [^18F-FP-RMSH-2]
A375M human melanoma; "in both models" (P < 0.05), A375M model
  liver and lung uptake compared with ^18F-FB-RMSH-2, A375M: lower
A375M human melanoma; A375M model, P < 0.05
  liver and kidney uptake compared with ^18F-FP-RMSH-1, A375M: higher uptake in liver and kidney
A375M human melanoma; [3]
  Blood uptake: 0.20 ± 0.09 %ID/g
  Bone uptake: 0.25 ± 0.12 %ID/g
  Brain uptake: 0.04 ± 0.01 %ID/g
  Heart uptake: 0.18 ± 0.07 %ID/g
  Intestine uptake: 0.17 ± 0.00 %ID/g
  Liver uptake: 1.66 ± 0.08 %ID/g
  Lung uptake: 0.47 ± 0.21 %ID/g
  Muscle uptake: 0.10 ± 0.02 %ID/g
  Pancreas uptake: 0.09 ± 0.01 %ID/g
  Spleen uptake: 0.27 ± 0.03 %ID/g
  Stomach uptake: 0.52 ± 0.50 %ID/g
  Tumor / Blood uptake ratio: 2.90 ± 0.04
  Tumor / Muscle uptake ratio: 6.40 ± 2.66
B16F10 tumors; B16F10, 1 and 2 h, ROI quantification, P < 0.01
  PET tumor uptake compared with ^18F-FP-RMSH-1: much lower tumor uptake
B16F10 tumors; B16F10, 1 and 2 h p.i.
  PET liver and kidney uptake: moderate to high uptake in liver and kidney
B16F10 tumors; B16F10, 1 and 2 h p.i., ROI quantification, n = 3, P < 0.01
  PET kidney uptake compared with ^18F-FP-RMSH-1: much higher uptake in kidney
B16F10 tumors
  PET tumor delineation / image quality: much less prominent tumor uptake
B16F10 murine melanoma; "in both models" (P < 0.05), B16F10 model
  liver and lung uptake compared with ^18F-FB-RMSH-2, B16F10: lower
B16F10 murine melanoma; [4]
  Blood uptake: 0.31 ± 0.11 %ID/g
  Bone uptake: 0.52 ± 0.08 %ID/g
  Brain uptake: 0.04 ± 0.01 %ID/g
  Heart uptake: 0.21 ± 0.06 %ID/g
  Intestine uptake: 0.91 ± 0.33 %ID/g
  Lung uptake: 0.64 ± 0.15 %ID/g
  Muscle uptake: 0.20 ± 0.05 %ID/g
  Pancreas uptake: 0.10 ± 0.03 %ID/g
  Spleen uptake: 0.53 ± 0.03 %ID/g
  Stomach uptake: 0.42 ± 0.14 %ID/g
  Tumor / Blood uptake ratio: 2.74 ± 0.80
  Tumor / Muscle uptake ratio: 3.98 ± 1.09
B16F10 murine melanoma; biodistribution, 2 h
  liver uptake compared with ^18F-FP-RMSH-1: higher uptake in liver

## CC(=O)N[C@H](CCCCNC(=O)C(C)F)C(=O)N[C@@H](CS)C(=O)N[C@@H](CS)C(=O)N[C@@H](CCC(=O)O)C(=O)N[C@@H](Cc1c[nH]cn1)C(=O)N[C@H](Cc1ccccc1)C(=O)N[C@@H](CCCNC(=N)N)C(=O)N[C@@H](Cc1c[nH]c2ccccc12)C(=O)N[C@@H](CS)C(=O)N[C@@H](CCCNC(=N)N)C(=O)N1CCC[C@H]1C(=O)N[C@H](C(N)=O)C(C)C (some centres unmarked) [^19F-FP-RMSH-1]
MC1R [1]
  receptor binding affinity: within low nM range

## CC(=O)N[C@H](CCCCNC(=O)C(C)F)C(=O)N[C@@H](CS)C(=O)N[C@@H](CS)C(=O)N[C@@H](CCC(=O)O)C(=O)N[C@@H](Cc1c[nH]cn1)C(=O)N[C@H](Cc1ccccc1)C(=O)N[C@@H](CCCNC(=N)N)C(=O)N[C@@H](Cc1c[nH]c2ccccc12)C(=O)N[C@@H](CS)C(=O)N[C@@H](CCCNC(=N)N)C(=O)N1CCC[C@H]1C(=O)N[C@H](C(N)=O)C(C)C (some centres unmarked) [^19F-FP-RMSH-2]
MC1R [1]
  receptor binding affinity: within low nM range

## Ac-d,Lys-ReCCMSH(Arg^11) (sidechain bridge or staple) [RMSH-1]
MC1R [2]
  MC1R binding affinity of unconjugated RMSH isomers: high MC1R binding affinity in nanomolar (nM) range

## Ac-d,Lys-ReCCMSH(Arg^11) (sidechain bridge or staple) [RMSH-2]
MC1R [2]
  MC1R binding affinity of unconjugated RMSH isomers: high MC1R binding affinity in nanomolar (nM) range
